As usually defined, the IC50 is the concentration at which inhibition is half-maximal.

We go through 18 compounds from ChEMBL document CHEMBL1144697, “9-cyano-1-azapaullone (cazpaullone), a glycogen synthase kinase-3 (GSK-3) inhibitor activating pancreatic beta cell protection and replication” (J Med Chem, 2008).

In the first test the target is Glycogen synthase kinase-3 (Homo sapiens, UniProt P49840+P49841). Nature of the test: Inhibition of GSK3alpha/beta in pig brain. On the set-up: species or system Sus scrofa. The note with it: target entry is the homologue from another species.
In turn, `N#Cc1ccc2[nH]c3c(c2c1)CC(=O)Nc1ccncc1-3` gave an IC50 of 0.021 µM.
The same measure, in the same setting: with `O=C1Cc2c([nH]c3ccccc23)-c2ncccc2N1` the figure was 0.8 µM; with `O=C1Cc2c([nH]c3ccc(Cl)cc23)-c2cnccc2N1`, 0.018 µM; with `O=C1Cc2c(n(-c3ccccc3)c3ccccc23)-c2ncccc2N1`, greater than 10 µM.
For `N#Cc1ccc2[nH]c3c(c2c1)CC(=O)Nc1ccc(Br)nc1-3`, the IC50 stood at 3.8 µM.
On the same count and under the same terms, the result for `O=C1Cc2c(n(Cc3ccccc3)c3ccccc23)-c2cnccc2N1` reads 0.41 µM.
The same measure, in the same setting: with `O=C1Cc2c(n(Cc3ccccc3)c3ccccc23)-c2ncccc2N1` the figure was 2.1 µM.
Consider `O=C1Cc2c([nH]c3ccc(O)cc23)-c2ncccc2N1`, for which the IC50 amounted to 1.4 µM.
The compound `O=C1Cc2c([nH]c3c(F)cc(F)cc23)-c2ncccc2N1` returned an IC50 of 1.8 µM.
Still for that read-out and setting: the result for `COc1ccc2[nH]c3c(c2c1)CC(=O)Nc1cccnc1-3` reads 0.8 µM.
For the compound `O=C1Cc2c(oc3ccccc23)-c2ccccc2N1`, the IC50 was greater than 10 µM.
The same measure, in the same setting: the result for `CCn1c2c(c3ccccc31)CC(=O)Nc1cccnc1-2` reads 13 µM.
Same read-out and setting: with `O=C1Cc2c([nH]c3ccc(Br)cc23)-c2cnccc2N1` the figure was 0.052 µM; with `Cn1c2c(c3ccccc31)CC(=O)Nc1cccnc1-2`, 1 µM; with `O=C1Cc2c([nH]c3ccc(C(=O)O)cc23)-c2ncccc2N1`, 100 µM.

Tested on in a further test: not listed separately
Nature of the test: Activation of Pax4 RNA expression in rat INS-1E cells at 10 uM after 24 hrs relative to control. Format: functional, cell-based.
Details: not given
Put shortly:
(§1)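 Compound added to INS-1E cells for 4 h or 24 h. Pax4 and cyclophilin B transcripts quantified by qRT-PCR. Reported as fold change versus vehicle-treated control, with the control level set to 1. Mean of triplicates ± SD.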
With `Cc1cnc(-c2cnc(NCCNc3ccc(C#N)cn3)nc2-c2ccc(Cl)cc2Cl)[nH]1` [LADUVIGLUSIB], the Fold change is 0.76.

For another test, the target named is Cyclin-dependent kinase 5/CDK5 activator 1 (Homo sapiens, UniProt Q00535). Nature of the test: Inhibition of recombinant CDK5/p25 expressed in Escherichia coli.
Chain of Cyclin-dependent kinase 5/CDK5 activator 1 (Q00535 whole entry): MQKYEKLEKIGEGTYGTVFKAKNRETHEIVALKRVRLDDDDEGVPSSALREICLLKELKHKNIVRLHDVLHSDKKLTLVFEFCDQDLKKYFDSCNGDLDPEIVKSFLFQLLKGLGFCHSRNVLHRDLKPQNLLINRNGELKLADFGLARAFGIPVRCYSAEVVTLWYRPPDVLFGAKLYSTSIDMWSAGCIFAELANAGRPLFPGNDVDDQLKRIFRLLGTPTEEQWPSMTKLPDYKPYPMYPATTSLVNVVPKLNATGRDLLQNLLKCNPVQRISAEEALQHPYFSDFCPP
Chain of Cyclin-dependent kinase 5/CDK5 activator 1 (Q15078 whole entry, further chain): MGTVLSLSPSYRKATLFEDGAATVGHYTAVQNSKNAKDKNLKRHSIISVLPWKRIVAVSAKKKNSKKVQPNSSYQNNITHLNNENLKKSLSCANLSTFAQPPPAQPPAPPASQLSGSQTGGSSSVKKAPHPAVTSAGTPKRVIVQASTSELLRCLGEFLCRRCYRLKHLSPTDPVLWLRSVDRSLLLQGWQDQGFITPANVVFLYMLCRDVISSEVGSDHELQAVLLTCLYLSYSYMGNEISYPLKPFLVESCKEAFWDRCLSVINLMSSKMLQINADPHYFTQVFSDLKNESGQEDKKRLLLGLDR
Details: not given
`N#Cc1ccc2[nH]c3c(c2c1)CC(=O)Nc1ccncc1-3`: the 50% inhibitory concentration (IC50) turned out to be 0.032 µM.
Take `O=C1Cc2c([nH]c3ccccc23)-c2ncccc2N1`: the IC50 was 9 µM.
Still for that read-out and setting: the result for `O=C1Cc2c([nH]c3ccc(Cl)cc23)-c2cnccc2N1` reads 0.21 µM.
Regarding `O=C1Cc2c(n(-c3ccccc3)c3ccccc23)-c2ncccc2N1`, the IC50 is greater than 10 µM.
On to `N#Cc1ccc2[nH]c3c(c2c1)CC(=O)Nc1ccc(Br)nc1-3`, for which the IC50 turned out to be 10 µM.
On the same count and under the same terms, with `O=C1Cc2c(n(Cc3ccccc3)c3ccccc23)-c2cnccc2N1` the figure was greater than 10 µM; with `O=C1Cc2c(n(Cc3ccccc3)c3ccccc23)-c2ncccc2N1`, greater than 10 µM; with `O=C1Cc2c([nH]c3ccc(O)cc23)-c2ncccc2N1`, 5 µM.
On the same count and under the same terms, the result for `O=C1Cc2c([nH]c3c(F)cc(F)cc23)-c2ncccc2N1` reads greater than 10 µM; that for `COc1ccc2[nH]c3c(c2c1)CC(=O)Nc1cccnc1-3`, 4 µM.
On the same count and under the same terms, the result for `O=C1Cc2c(oc3ccccc23)-c2ccccc2N1` reads greater than 10 µM.
As to `CCn1c2c(c3ccccc31)CC(=O)Nc1cccnc1-2`, the IC50 was greater than 10 µM.
In the case of `O=C1Cc2c([nH]c3ccc(Br)cc23)-c2cnccc2N1`, the IC50 was 0.18 µM.
The same measure, in the same setting: with `Cn1c2c(c3ccccc31)CC(=O)Nc1cccnc1-2` the figure was 3 µM; with `O=C1Cc2c([nH]c3ccc(C(=O)O)cc23)-c2ncccc2N1`, 30 µM.

Tested on in another test: not listed separately
Nature of the test: Inhibition of starfish CDK1/cyclin B. The arrangement: species or system Asteroidea.
Details: not given
Summed up: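 Kinase inhibition assays at 15 µM final ATP, run in triplicate.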
Compound `N#Cc1ccc2[nH]c3c(c2c1)CC(=O)Nc1ccncc1-3` gave an IC50 of 0.031 µM.
Still for that read-out and setting: the result for `O=C1Cc2c([nH]c3ccccc23)-c2ncccc2N1` reads 7 µM; that for `O=C1Cc2c([nH]c3ccc(Cl)cc23)-c2cnccc2N1`, 0.12 µM.
On the same count and under the same terms, the result for `O=C1Cc2c(n(-c3ccccc3)c3ccccc23)-c2ncccc2N1` reads greater than 10 µM; that for `O=C1Cc2c(n(Cc3ccccc3)c3ccccc23)-c2cnccc2N1`, greater than 10 µM.
In turn, `O=C1Cc2c(n(Cc3ccccc3)c3ccccc23)-c2ncccc2N1` came in with an IC50 greater than 10 µM.
On the same count and under the same terms, with `O=C1Cc2c([nH]c3ccc(O)cc23)-c2ncccc2N1` the figure was 4 µM; with `O=C1Cc2c([nH]c3c(F)cc(F)cc23)-c2ncccc2N1`, greater than 10 µM.
The same measure, in the same setting: with `COc1ccc2[nH]c3c(c2c1)CC(=O)Nc1cccnc1-3` the figure was 2 µM.
Same read-out and setting: with `O=C1Cc2c(oc3ccccc23)-c2ccccc2N1` the figure was greater than 10 µM; with `CCn1c2c(c3ccccc31)CC(=O)Nc1cccnc1-2`, greater than 10 µM; with `O=C1Cc2c([nH]c3ccc(Br)cc23)-c2ncccc2N1` [AZAKENPAULLONE], 2 µM.
`O=C1Cc2c([nH]c3ccc(Br)cc23)-c2cnccc2N1` came in with an IC50 of 0.11 µM.
`Cn1c2c(c3ccccc31)CC(=O)Nc1cccnc1-2` showed a 50% inhibitory concentration (IC50) greater than 10 µM.
On the same count and under the same terms, with `O=C1Cc2c([nH]c3ccc(C(=O)O)cc23)-c2ncccc2N1` the figure was 2.2 µM.

Tested on in another test: not listed separately
The experiment in a line: Activation of cyclophilin B gene expression in rat INS-1E cells at 10 uM after 4 hrs relative to control. Format: functional, cell-based.
Details: not given
Put shortly: as §1
Turning to `Cc1cnc(-c2cnc(NCCNc3ccc(C#N)cn3)nc2-c2ccc(Cl)cc2Cl)[nH]1` [LADUVIGLUSIB], the Fold change was found to be 1.31.

Tested on in the next test: not listed separately
Nature of the test: Activation of Pax4 RNA expression in rat INS-1E cells at 10 uM after 4 hrs relative to control. Format: functional, cell-based.
Details: not given
Put shortly: as §1
With `Cc1cnc(-c2cnc(NCCNc3ccc(C#N)cn3)nc2-c2ccc(Cl)cc2Cl)[nH]1` [LADUVIGLUSIB], the Fold change worked out at 0.78.

Tested on in a further test: not listed separately
Nature of the test: Activation of cyclophilin B gene expression in rat INS-1E cells at 10 uM after 24 hrs relative to control. Format: functional, cell-based.
Details: not given
Summed up: as §1
For `Cc1cnc(-c2cnc(NCCNc3ccc(C#N)cn3)nc2-c2ccc(Cl)cc2Cl)[nH]1` [LADUVIGLUSIB], the Fold change worked out at 1.12.

The next test concerns SH-SY5Y. The experiment in a line: Inhibition of GSK3 in human SHSY5Y cells assessed as beta-casein phosphorylation level in presence of MG132. It is filed as cell-based. The note with it: in the assay text read “beta-catenin” for “beta-casein”. Put shortly: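 Nearly confluent SH-SY5Y cells in DMEM with 10% FCS were co-treated with compound across a concentration range plus 2 µM MG132, DMSO ≤1% final. Phospho-β-catenin (Ser33/Ser37/Thr41) measured by ELISA and expressed as % of cells given MG132 alone (100%).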
On to `O=C1Cc2c([nH]c3ccc(Br)cc23)-c2ccccc2N1` [KENPAULLONE], for which the Activity entry is “Dose-dependent effect”.

The subject of a further test is Pancreatic beta cell. Nature of the test: Stimulation of rat primary beta cell replication at 5 uM. Format: functional.
Details: not given
Summed up: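 Isolated rat islets incubated with compound for 72 h, then disaggregated and spotted onto slides. Cells double-immunostained for C-peptide and Ki-67. Replication scored as % Ki-67+ among C-peptide+ cells, compared with untreated islets.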
For the compound `Cc1cnc(-c2cnc(NCCNc3ccc(C#N)cn3)nc2-c2ccc(Cl)cc2Cl)[nH]1` [LADUVIGLUSIB], the Activity came out at 2.5.
